Legend:
[1] = target: T1, Human immunodeficiency virus type 1 integrase (Human immunodeficiency virus 1, UniProt Q7ZJM1); experiment: Inhibitory concentration against purified recombinant integrase by strand transfer in vitro assay (experiment 1)
Procedure, shortened: (§1)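 Recombinant wild-type HIV-1 integrase, final 200 nM, preincubated with inhibitor for 30 min at 30 °C. Buffer: 50 mM NaCl, HEPES/MOPS, 7.5 mM MnCl2 when specified, 10% DMSO, 10% glycerol, BSA, 2-mercaptoethanol. Then 20 nM 5′-32P-labeled 21-mer U5 LTR duplex (AE117/AE118) added for 60 min. Products separated on denaturing 20% urea gel and quantified by phosphorimager. 3′-processing (19-mer) and strand transfer products read in one reaction. IC50 read from plot of concentration vs percent inhibition, several concentrations.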

[2] = target: T1, Human immunodeficiency virus type 1 integrase; experiment: Inhibitory concentration against purified recombinant integrase by strand transfer in vitro assay (experiment 2); procedure, shortened: as §1
[3] = target: T1, Human immunodeficiency virus type 1 integrase; experiment: Inhibitory concentration against purified recombinant integrase by 3'-processing in 3D search (experiment 1); procedure, shortened: as §1
[4] = target: T1, Human immunodeficiency virus type 1 integrase; experiment: Inhibitory concentration against purified recombinant integrase by 3'-processing in 3D search (experiment 2); procedure, shortened: as §1
[5] = target: T1, Human immunodeficiency virus type 1 integrase; experiment: Inhibitory concentration against purified recombinant integrase by 3'-processing in vitro assay (experiment 2); procedure, shortened: as §1
[6] = target: T1, Human immunodeficiency virus type 1 integrase; experiment: Inhibitory concentration against purified recombinant integrase by strand transfer 3D search (experiment 1); procedure, shortened: as §1
[7] = target: T1, Human immunodeficiency virus type 1 integrase; experiment: Inhibitory concentration against purified recombinant integrase by strand transfer 3D search (experiment 2); procedure, shortened: as §1
[8] = target: T1, Human immunodeficiency virus type 1 integrase; experiment: Inhibitory concentration against purified recombinant integrase by 3'-processing in vitro assay (experiment 1); procedure, shortened: as §1
[9] = target: Human immunodeficiency virus type 1 integrase (Human immunodeficiency virus 1) (UniProt Q7ZJM1); experiment: Percentage inhibition was obtained by performing in vitro assay on purified recombinant integrase by 3''-processing method at 100 micro g/mL (experiment 1)
Sequence of Human immunodeficiency virus type 1 integrase (Human immunodeficiency virus 1) (Q7ZJM1 as listed by the source): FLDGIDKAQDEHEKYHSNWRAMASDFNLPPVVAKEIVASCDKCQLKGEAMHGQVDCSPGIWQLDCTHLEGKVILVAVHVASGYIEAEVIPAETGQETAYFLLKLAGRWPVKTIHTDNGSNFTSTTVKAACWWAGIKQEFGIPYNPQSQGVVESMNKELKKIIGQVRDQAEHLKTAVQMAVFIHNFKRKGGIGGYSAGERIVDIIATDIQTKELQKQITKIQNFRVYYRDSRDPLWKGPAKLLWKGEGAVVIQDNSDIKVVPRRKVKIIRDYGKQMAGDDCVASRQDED
Procedure, shortened: (§2)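 Single concentration of 100 µg/mL tested. Recombinant HIV-1 integrase (200 nM final) preincubated with compound for 30 min at 30 °C in Mn2+/DMSO buffer, then reacted for 60 min with 20 nM 5′-32P-labeled 21-mer LTR duplex. Gel and phosphorimager quantitation of 19-mer 3′-processing and strand transfer products. %I = 100×[1−(D−C)/(N−C)], relative to DNA-alone and DNA+integrase controls.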

[10] = target: Human immunodeficiency virus type 1 integrase (Human immunodeficiency virus 1) (UniProt Q7ZJM1); experiment: Percentage inhibition was obtained by performing in vitro assay on purified recombinant integrase by 3''-processing method at 100 micro g/mL (experiment 2); procedure, shortened: as §2
[11] = target: Human immunodeficiency virus type 1 integrase (Human immunodeficiency virus 1) (UniProt Q7ZJM1); experiment: Percentage inhibition was obtained by performing in vitro assay on purified recombinant integrase by strand transfer method at 100 micro g/mL (experiment 1); procedure, shortened: as §2
[12] = target: Human immunodeficiency virus type 1 integrase (Human immunodeficiency virus 1) (UniProt Q7ZJM1); experiment: Percentage inhibition was obtained by performing in vitro assay on purified recombinant integrase by strand transfer method at 100 micro g/mL (experiment 2); procedure, shortened: as §2
[13] = target: T1, Human immunodeficiency virus type 1 integrase; experiment: Inhibitory concentration against purified recombinant integrase by 3'-processing in vitro assay
[14] = target: T1, Human immunodeficiency virus type 1 integrase; experiment: Inhibitory concentration against purified recombinant integrase by strand transfer in vitro assay
[15] = target: T1, Human immunodeficiency virus type 1 integrase; experiment: Inhibitory concentration against purified recombinant integrase by strand transferrin vitro assay; procedure, shortened: as §1
[16] = target: T1, Human immunodeficiency virus type 1 integrase; experiment: Inhibitory concentration against purified recombinant integrase by 3'-processing in 3D search
[17] = target: T1, Human immunodeficiency virus type 1 integrase; experiment: (§3) Inhibitory concentration against purified recombinant integrase by strand transfer 3D search; procedure, shortened: as §1
[18] = target: T1, Human immunodeficiency virus type 1 integrase; experiment: as §3; remark: listed apart in the source

T1 sequence (Q7ZJM1 whole entry): as the sequence (Q7ZJM1 as listed by the source) above

## O=C(NO)/C(CC(=O)c1ccc(O)cc1O)=N\O
[1]
  IC50: 16.5 µM
[2]
  IC50: 35.8 µM
[3]
  IC50: 29.9 µM
[4]
  IC50: 70.8 µM
[5]
  IC50: 71.3 µM
[6]
  IC50: 16.5 µM
[7]
  IC50: 35.8 µM
[8]
  IC50: 29.9 µM

## O=C(N/N=C/c1ccccc1O)C(O)(c1ccccc1)c1ccccc1
[9]
  inhibition: 34.7%
[10]
  inhibition: 56.7%
[11]
  inhibition: 70.5%
[12]
  inhibition: 74.1%

## O=c1ccc2cc(O[C@@H]3O[C@H](CO)[C@@H](O)[C@H](O)[C@H]3O)c(O)cc2o1
[9]
  inhibition: 40.8%
[10]
  inhibition: 29.6%
[11]
  inhibition: 67.7%
[12]
  inhibition: 34.2%

## O=C(CC(O)c1cccnc1)CC(O)c1cccnc1 (stereo not given)
[9]
  inhibition: 22.5%
[10]
  inhibition: 19.1%
[11]
  inhibition: 48.1%
[12]
  inhibition: 43.2%

## O=C(CCCCC(=O)c1ccc(O)cc1O)OCCO
[1]
  IC50: 185 µM
[2]
  IC50: 233 µM
[3]
  IC50: 294 µM
[4]
  IC50: 368 µM
[5]
  IC50: 367 µM
[6]
  IC50: 184 µM
[7]
  IC50: 234 µM
[8]
  IC50: 294 µM

## O=C(CC(O)(c1ccccc1)c1ccc(Cl)cc1)NC(=O)c1ccccc1O (stereo not given)
[1]
  IC50: 101 µM
[2]
  IC50: 142 µM
[3]
  IC50: 182 µM
[4]
  IC50: 237 µM
[5]
  IC50: 238 µM
[6]
  IC50: 101 µM
[7]
  IC50: 141 µM
[8]
  IC50: 182 µM

## O=C(NN(CCO)CCO)c1ccccc1
[9]
  inhibition: 25%
[10]
  inhibition: 43.9%
[11]
  inhibition: 52.4%
[12]
  inhibition: 69.9%

## Cc1cc(CC(=O)NCCO)n(CCO)c(=O)c1
[9]
  inhibition: 45.3%
[10]
  inhibition: 30.3%
[11]
  inhibition: 90.6%
[12]
  inhibition: 47.9%

## O=C1Oc2ccccc2C(O)C1C(c1ccccc1)C1C(=O)Oc2ccccc2C1O (stereo not given)
[13]
  IC50: 43.4 µM
[14]
  IC50: 38.8 µM

## CCN(CC)CCCC(C)Nc1cc(F)cc2cccnc12 (stereo not given)
[9]
  inhibition: 36.5%
[10]
  inhibition: 41.2%
[11]
  inhibition: 27.6%
[12]
  inhibition: 48.9%

## O=C(CC(=O)Nc1ccccc1O)Nc1ccccc1O
[9]
  inhibition: 23.1%
[10]
  inhibition: 17.6%
[11]
  inhibition: 57.2%
[12]
  inhibition: 37%

## O=C(N/N=C/c1ccccc1O)C(O)c1ccccc1 (stereo not given)
[9]
  inhibition: 37%
[10]
  inhibition: 45.8%
[11]
  inhibition: 77.9%
[12]
  inhibition: 70.2%

## COc1cc2oc(-c3ccc(O)cc3)cc(=O)c2c(O)c1C1OC(CO)C(O)C(O)C1O (stereo not given)
[1]
  IC50: 134 µM
[2]
  IC50: 143 µM
[3]
  IC50: 224 µM
[4]
  IC50: 291 µM
[5]
  IC50: 291 µM
[6]
  IC50: 134 µM
[7]
  IC50: 143 µM
[9]
  inhibition: 62.7%
[10]
  inhibition: 43.4%
[11]
  inhibition: 92.2%
[12]
  inhibition: 66.8%
[8]
  IC50: 224 µM

## COc1cc(N)ccc1C(=O)NC(CCC(=O)O)C(=O)O (stereo not given)
[1]
  IC50: 203 µM
[2]
  IC50: 271 µM
[3]
  IC50: 230 µM
[4]
  IC50: 270 µM
[5]
  IC50: 271 µM
[6]
  IC50: 203 µM
[7]
  IC50: 270 µM
[8]
  IC50: 228 µM

## CCC/C=C/C=C/[C@@H]1C[C@@H](O)[C@@H](O)C(=O)[C@H]1CO
[1]
  IC50: 268 µM
[2]
  IC50: 135 µM
[3]
  IC50: 350 µM
[4]
  IC50: 291 µM
[5]
  IC50: 289 µM
[6]
  IC50: 267 µM
[7]
  IC50: 134 µM
[8]
  IC50: 350 µM

## O=C(N/N=C/c1ccc(O)cc1O)N/N=C/c1ccc(O)cc1O
[15]
  IC50: 20.6 µM
[16]
  IC50: 26.3 µM
[13]
  IC50: 26 µM
[17]
  IC50: 20.6 µM

## O=C(OCCO)c1ccccc1O
[9]
  inhibition: 10.9%
[10]
  inhibition: 2.6%
[11]
  inhibition: 17.1%
[12]
  inhibition: 18.9%

## CCN(CC)CCCC(C)Nc1ccnc2ccc(Cl)nc12 (stereo not given)
[9]
  inhibition: 43.7%
[10]
  inhibition: 30.6%
[11]
  inhibition: 87.4%
[12]
  inhibition: 56.6%

## O=C(NCO)c1ccccc1O
[9]
  inhibition: 25.8%
[10]
  inhibition: 10.2%
[11]
  inhibition: 61.5%
[12]
  inhibition: 55.2%

## O=C(NCO)NCOCn1c(=O)n(CO)c(=O)n(CO)c1=O
[16]
  IC50: 5.29 µM
[13]
  IC50: 5.3 µM
[18]
  IC50: 4.98 µM
[14]
  IC50: 5 µM

## CCCCCCCCCCCCCCCCCCCN1CN(CO)CN(CO)C1=O
[9]
  inhibition: 20.8%
[10]
  inhibition: 43.2%
[11]
  inhibition: 54.4%
[12]
  inhibition: 69.7%

## O=C(O)CNC(=O)c1ccccc1O
[9]
  inhibition: 28.9%
[10]
  inhibition: 33.3%
[11]
  inhibition: 25%
[12]
  inhibition: 33.3%

## O=C(NCCO)c1cc(Cl)ccc1O
[9]
  inhibition: 0.4%
[10]
  inhibition: 2.2%
[11]
  inhibition: 0%
[12]
  inhibition: 13.4%

## C[C@H]1C(=O)c2c(cc(O)c(C3OC(CO)C(O)C(O)C3O)c2O)OC1c1ccc(O)c(O)c1 (stereo not given in full)
[1]
  IC50: 103 µM
[2]
  IC50: 47.6 µM
[3]
  IC50: 177 µM
[4]
  IC50: 125 µM
[5]
  IC50: 124 µM
[6]
  IC50: 103 µM
[7]
  IC50: 47.4 µM
[8]
  IC50: 177 µM

## O=C(NNC(=O)c1ccccc1O)c1ccccc1O.O=C(NNCC(O)COc1ccccc1)c1ccccc1O (stereo not given)
[16]
  IC50: 1.04 µM
[13]
  IC50: 2 µM
[18]
  IC50: 0.801 µM
[14]
  IC50: 1.5 µM

— ChEMBL document CHEMBL1129974, “Discovery of HIV-1 integrase inhibitors by pharmacophore searching” (J Med Chem, 1997)
